Source: ChEMBL document CHEMBL3596171, “Interrogating alkyl and arylalkylpolyamino (bis)urea and (bis)thiourea isosteres as potent antimalarial chemotypes against multiple lifecycle forms of Plasmodium falciparum parasites” (Bioorg Med Chem, 2015)
The source made the active and inactive calls. No cut-off for these calls is given here.

Columns and labels:
Plasmodium falciparum [1] = experiment: Antiplasmodial activity against asexual intraerythrocytic ring stage of chloroquine-sensitive Plasmodium falciparum 3D7 infected in human O+ erythrocytes assessed as inhibition of parasitic proliferation after 96 hrs by SYBR Green-1 based fluorescence assay; type: functional, organism-based; settings: 3D7, 96 h
Plasmodium falciparum [2] = experiment: Antiplasmodial activity against asexual intraerythrocytic ring stage of chloroquine-resistant Plasmodium falciparum W2 infected in human O+ erythrocytes assessed as inhibition of parasitic proliferation after 96 hrs by SYBR Green-1 based fluorescence assay; type: functional, organism-based; settings: W2, 96 h
Plasmodium falciparum [3] = experiment: Antiplasmodial activity against asexual intraerythrocytic ring stage of antifolate-resistant Plasmodium falciparum HB3 infected in human O+ erythrocytes assessed as inhibition of parasitic proliferation after 96 hrs by SYBR Green-1 based fluorescence assay; type: functional, organism-based; settings: HB3, 96 h
[4] = Selectivity index, ratio of GI50 for human HepG2 cells to IC50 for asexual intraerythrocytic ring stage of chloroquine-sensitive Plasmodium falciparum 3D7 infected in human O+ erythrocytes; type: functional
Plasmodium falciparum [5] = experiment: Resistance index, ratio of IC50 for asexual intraerythrocytic ring stage of chloroquine-resistant Plasmodium falciparum W2 infected in human O+ erythrocytes to IC50 for asexual intraerythrocytic ring stage of chloroquine-sensitive Plasmodium falciparum 3D7 infected in human O+ erythrocytes; type: functional
HepG2 [6] = experiment: (§1) Cytotoxicity against human HepG2 cells assessed as inhibition of cell growth after 48 hrs by LDH assay; type: cell-based; settings: hepg2, 48 h
Plasmodium falciparum [7] = experiment: Gametocytocidal activity against Plasmodium falciparum NF54-Mal8p1.16-GFP-Luc late (4 to 5) gametocyte assessed as inhibition of parasite viability at 5 uM after 48 hrs by luciferase reporter assay; type: functional, organism-based
Procedure, shortened: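 NF54 luciferase reporter line; gametocytogenesis induced in glucose-free medium under hypoxia without shaking, with daily medium changes. Mature stage IV/V gametocytes were used on day 10, at 2% gametocytemia and 2% hematocrit. Compound at 5 µM for 48 h, hypoxic, 37 °C, in triplicate; three biological repeats. Read-out was luciferase in lysates with luciferin substrate.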

[8] = as §1; type: cell-based; settings: HepG2 cells
[9] = Inhibition of NP-40-mediated beta-hematin formation after 5 hrs by pyridine-ferrichrome method; type: functional
HepG2 [10] = experiment: Cytotoxicity against human HepG2 cells assessed as cell viability at 5000XIC50 for Plasmodium falciparum 3D7 after 48 hrs by LDH assay; type: cell-based; settings: hepg2, 48 h
Plasmodium falciparum [11] = experiment: Plasmocidal activity against intraerythrocytic chloroquine-sensitive Plasmodium falciparum 3D7 infected in human O+ erythrocytes assessed as inhibition of parasitic proliferation at IC90 after 24 to 96 hrs by flow cytometry; type: functional, organism-based
Plasmodium falciparum [12] = experiment: Plasmocidal activity against intraerythrocytic early trophozoitic stage of chloroquine-sensitive Plasmodium falciparum 3D7 infected in human O+ erythrocytes assessed as cessation of nuclear division at IC90 after 24 hrs by SYBR Green I-based flow cytometry; type: functional, organism-based
Plasmodium falciparum [13] = experiment: (§2) Plasmocidal activity against intraerythrocytic chloroquine-sensitive Plasmodium falciparum 3D7 infected in human O+ erythrocytes assessed as irreversible inhibition of parasitic viability at IC90 pulsed with compound for 12 hrs followed by drug wash-out measured after 36 hrs by SYBR Green 1 based flow cytometry; type: functional
Procedure, shortened: (§3)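 Cultures were washed once in RPMI 1640 and diluted 1:40. Proliferation followed at set times over 36 h by SYBR Green I DNA fluorescence.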

Plasmodium falciparum [14] = experiment: Plasmocidal activity against intraerythrocytic chloroquine-sensitive Plasmodium falciparum 3D7 infected in human O+ erythrocytes assessed as cessation of nuclear division measured as proportion of schizonts containing 2N nuclear content at IC90 after 96 hrs by SYBR Green I-based flow cytometry; type: functional
Plasmodium falciparum [15] = experiment: as §2, with “10XIC90” for “IC90”; type: functional, organism-based; procedure, shortened: as §3
Plasmodium falciparum [16] = experiment: Plasmocidal activity against intraerythrocytic chloroquine-sensitive Plasmodium falciparum 3D7 infected in human O+ erythrocytes assessed as cessation of nuclear division measured as proportion of schizonts containing >2N nuclear content at IC90 after 96 hrs by SYBR Green I-based flow cytometry; type: functional
[17] = Inhibition of NP-40-mediated beta-hematin formation at >400 uM after 5 hrs by pyridine-ferrichrome method; type: functional
Procedure, shortened: (§4)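 NP-40 detergent (305.5 µM), water and DMSO mixed with compound over a concentration range. Incubated 5 h at 37 °C with hematin in 1 M acetate buffer, pH 4.8, with occasional shaking. β-Hematin measured by the pyridine-ferrichrome method, absorbance at 405 nm. Three biological repeats in triplicate.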

Plasmodium falciparum [18] = experiment: Plasmocidal activity against intraerythrocytic early trophozoitic stage of chloroquine-sensitive Plasmodium falciparum 3D7 infected in human O+ erythrocytes assessed as non-progressive pyknotic phenotype with apparently dying morphology at IC90 measured over 48 hrs single lifecycle by Giemsa staining based microscopy; type: functional, organism-based
Plasmodium falciparum [19] = experiment: Plasmocidal activity against intraerythrocytic chloroquine-sensitive Plasmodium falciparum 3D7 infected in human O+ erythrocytes assessed as cessation of nuclear division measured as proportion of rings/trophozoites containing 1N nuclear content at IC90 after 96 hrs by SYBR Green I-based flow cytometry
Plasmodium falciparum [20] = experiment: Antiplasmodial activity against chloroquine-resistant Plasmodium falciparum Dd2; type: functional, organism-based
[21] = Inhibition of NP-40-mediated beta-hematin formation at 1 mM after 5 hrs by pyridine-ferrichrome method; type: functional; procedure, shortened: as §4

| SMILES | IC50 (Plasmodium falciparum [1]) [µM] | IC50 (Plasmodium falciparum [2]) [µM] | IC50 (Plasmodium falciparum [3]) [µM] | Selectivity Index [4] | Ratio IC50 (Plasmodium falciparum [5]) | GI50 (HepG2 [6]) [µM] | further results |
| --- | --- | --- | --- | --- | --- | --- | --- |
| O=C(NCCCNCCCCCNCCCNC(=O)NC(c1ccccc1)c1ccccc1)NC(c1ccccc1)c1ccccc1 | 0.047 | 0.02 | 0.065 | 5113 | 0.43 | 240 |  |
| S=C(NCCCNCCCCCNCCCNC(=S)NC(c1ccccc1)c1ccccc1)NC(c1ccccc1)c1ccccc1 | 0.068 | 0.035 | 0.075 | 659 | 0.51 | 44.8 | inhibition (Plasmodium falciparum [7]): Active |
| O=C(NCCCNCCCCCCCNCCCNC(=O)NC(c1ccccc1)c1ccccc1)NC(c1ccccc1)c1ccccc1 |  |  |  |  | 1.7 |  | GI50 at 48 h [8]: > 200 µM |
| S=C(NCCCNCCCCNCCCNC(=S)NCc1ccccc1)NCc1ccccc1 |  |  |  |  |  |  | GI50 at 48 h [8]: > 200 µM |
| N=C(N)NCCCNCCCNCCCNC(=N)N | 147 |  | 110 |  |  |  |  |
| O=C(NCCCNCCCCCCNCCCNC(=O)Nc1ccccc1)Nc1ccccc1 |  |  |  |  | 0.3 |  |  |
| S=C(NCCCNCCCCCNCCCNC(=S)NCC(c1ccccc1)c1ccccc1)NCC(c1ccccc1)c1ccccc1 | 0.04 | 0.047 | 0.056 | 1305 | 1.18 | 52.2 | IC50 [9]: 16.7 µM |
| O=C(NCCCNCCCCCNCCCNC(=O)Nc1ccccc1)Nc1ccccc1 | 0.246 | 0.049 | 0.177 | >5000 | 0.2 |  | Activity (HepG2 [10]): 100% |
| S=C(NCCCNCCCCCNCCCNC(=S)NCCC(c1ccccc1)c1ccccc1)NCCC(c1ccccc1)c1ccccc1 | 0.076 | 0.041 | 0.062 | 666 | 0.54 | 50.6 | inhibition (Plasmodium falciparum [7]): Active |
| O=C(NCCCNCCCCCCCNCCCNC(=O)NCCC(c1ccccc1)c1ccccc1)NCCC(c1ccccc1)c1ccccc1 |  |  |  |  | 1.13 |  |  |
| O=C(NCCCNCCCCCNCCCNC(=O)NCC(c1ccccc1)c1ccccc1)NCC(c1ccccc1)c1ccccc1 | 0.028 | 0.018 | 0.04 | 3375 | 0.64 | 94.5 | inhibition (Plasmodium falciparum [11]): Active; Activity (Plasmodium falciparum [12]): Active |
| N=C(N)NCCCNCCCCNCCCNC(=N)N | 80 |  | 14.2 |  |  |  |  |
| O=C(NCCCNCCCCCNCCCNC(=O)NCCC(c1ccccc1)c1ccccc1)NCCC(c1ccccc1)c1ccccc1 | 0.03 | 0.036 | 0.056 | 5090 | 1.2 | 153 | inhibition (INH) (Plasmodium falciparum [13]): >40%; inhibition (Plasmodium falciparum [11]): Active; Activity (Plasmodium falciparum [14]): 10%; inhibition (Plasmodium falciparum [15]): Active; Activity (Plasmodium falciparum [16]): 2%; Activity (Plasmodium falciparum [12]): Active; inhibition [17]: Active; Activity (Plasmodium falciparum [18]): Active; Activity (Plasmodium falciparum [19]): 88% |
| S=C(NCCCNCCCCCCNCCCNC(=S)NCc1ccccc1)NCc1ccccc1 |  |  |  |  | 1.9 |  | GI50 at 48 h [8]: > 200 µM |
| S=C(NCCCNCCCCCCNCCCNC(=S)NC(c1ccccc1)c1ccccc1)NC(c1ccccc1)c1ccccc1 |  |  |  |  | 1.2 |  | GI50 at 48 h [8]: > 200 µM |
| C(CCCNCCCNCC1CCCCCC1)CCCNCCCNCC1CCCCCC1 | 0.11 |  |  |  |  |  | IC50 (Plasmodium falciparum [20]): 0.12 µM |
| N=C(N)NCCCNCCCCCCCNCCCNC(=N)N |  |  | 70.3 |  |  |  |  |
| S=C(NCCCNCCCCCNCCCNC(=S)NCc1ccccc1)NCc1ccccc1 | 0.249 | 0.042 | 0.178 | >5000 | 0.17 |  | Activity (HepG2 [10]): 100% |
| O=C(NCCCNCCCCCCCNCCCNC(=O)NCC(c1ccccc1)c1ccccc1)NCC(c1ccccc1)c1ccccc1 |  |  |  |  | 1.4 |  |  |
| O=C(NCCCNCCCCCNCCCNC(=O)NCc1ccccc1)NCc1ccccc1 | 0.793 | 0.171 | 0.593 | 2456 | 0.22 | 1950 | inhibition [21]: inactive |
